From ChEMBL document CHEMBL1909586 (Eur J Med Chem, 2011) come the findings set out here.

Each structure is given as a SMILES string.

The target of data set [1] is T1, Acetylcholinesterase (Homo sapiens, UniProt P22303). As to the kind of experiment: Inhibition of human […] recombinant AChE after 20 mins using acetylthiocholine iodide as a substrate by Ellman's assay. (Ellman's reagent forms a yellow product with free thiols.)
A further data set concerns the target Cholinesterase (Homo sapiens, UniProt P06276). As to the kind of experiment: Inhibition of human serum recombinant BChE after 20 mins using butyrylthiocholine iodide as a substrate by Ellman's assay.
Data set [2] concerns SH-SY5Y. As to the kind of experiment: Antioxidant activity in human SH-SY5Y cells assessed as inhibition of tert-butyl hydroperoxide-induced intracellular ROS production at 1 uM after 24 hrs using DCFH-DA by fluorescence assay (reference value: 82.4 +/- 6.6 %). It counts as functional. Details: scale not given: the % may be the effect or the level left.
The test system of data set [3] is SH-SY5Y. As to the kind of experiment: Antioxidant activity in human SH-SY5Y cells assessed as inhibition of tert-butyl hydroperoxide-induced intracellular ROS production at 10 uM after 24 hrs using DCFH-DA by fluorescence assay (reference value: 82.4 +/- 6.6 %). The data set is classed as functional. Details: scale not given: the % may be the effect or the level left.

Data set [4] deals with SH-SY5Y. As to the kind of experiment: Cytotoxicity against human SH-SY5Y cells assessed as reduction in cell viability at 50 uM after 24 hrs by MTT assay. It counts as cell-based. The gist of the method: (§1)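 Cells were SH-SY5Y, grown in DMEM with 10% fetal calf serum and 2 mM glutamine, seeded at 2 × 10^5 cells/well and allowed 24 h at 37 °C/5% CO2. Compound-containing media (0.1–50 µM) were applied for 24 h. After a PBS wash, cells took up MTT (5 mg/mL in PBS) for 4 h. Formazan was dissolved in isopropanol and read at 405 nm. Viability is given as % of control cells.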

Data set [5] concerns SH-SY5Y. As to the kind of experiment: Antioxidant activity in human SH-SY5Y cells assessed as inhibition of tert-butyl hydroperoxide-induced intracellular ROS production at 5 uM after 24 hrs using DCFH-DA by fluorescence assay (reference value: 82.4 +/- 6.6 %). The data set is classed as functional. Details: scale not given: the % may be the effect or the level left.
Data set [6] has as its system SH-SY5Y. As to the kind of experiment: Cytotoxicity against human SH-SY5Y cells at 0.1 to 50 uM after 24 hrs by MTT assay. The data set is classed as cell-based. The gist of the method:
as §1
A general note: Tetrazolium assays rely on reduction of a dye to a coloured formazan, in cell work by metabolically active cells.

Data set [7] concerns SH-SY5Y. As to the kind of experiment: Antioxidant activity in human SH-SY5Y cells assessed as inhibition of tert-butyl hydroperoxide-induced intracellular ROS production at 50 uM after 24 hrs using DCFH-DA by fluorescence assay (reference value: 82.4 +/- 6.6 %). It counts as functional. Further details: scale not given: the % may be the effect or the level left.
In data set [8] the target is T1, Acetylcholinesterase. As to the kind of experiment: Inhibition of human AChE-induced amyloid beta (1 to 40) aggregation at 100 uM after 24 hrs by thioflavin T based fluorometric assay.

T1 sequence (P22303 whole entry): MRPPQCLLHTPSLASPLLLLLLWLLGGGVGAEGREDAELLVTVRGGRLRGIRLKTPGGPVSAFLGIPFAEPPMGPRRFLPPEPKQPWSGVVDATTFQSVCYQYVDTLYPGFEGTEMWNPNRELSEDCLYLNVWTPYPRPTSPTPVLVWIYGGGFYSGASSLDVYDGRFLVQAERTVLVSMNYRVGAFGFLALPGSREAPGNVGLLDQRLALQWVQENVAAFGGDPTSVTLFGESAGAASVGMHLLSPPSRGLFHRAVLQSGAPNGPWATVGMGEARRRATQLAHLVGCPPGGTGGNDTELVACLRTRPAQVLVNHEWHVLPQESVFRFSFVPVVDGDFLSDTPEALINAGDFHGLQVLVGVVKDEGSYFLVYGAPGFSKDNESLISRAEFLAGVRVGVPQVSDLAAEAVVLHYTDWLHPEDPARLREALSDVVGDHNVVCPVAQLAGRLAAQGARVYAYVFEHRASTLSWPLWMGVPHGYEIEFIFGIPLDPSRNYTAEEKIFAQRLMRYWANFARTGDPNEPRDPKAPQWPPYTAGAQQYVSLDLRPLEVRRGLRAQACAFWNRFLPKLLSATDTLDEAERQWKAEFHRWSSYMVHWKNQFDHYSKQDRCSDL
Sequence of Cholinesterase (P06276 whole entry): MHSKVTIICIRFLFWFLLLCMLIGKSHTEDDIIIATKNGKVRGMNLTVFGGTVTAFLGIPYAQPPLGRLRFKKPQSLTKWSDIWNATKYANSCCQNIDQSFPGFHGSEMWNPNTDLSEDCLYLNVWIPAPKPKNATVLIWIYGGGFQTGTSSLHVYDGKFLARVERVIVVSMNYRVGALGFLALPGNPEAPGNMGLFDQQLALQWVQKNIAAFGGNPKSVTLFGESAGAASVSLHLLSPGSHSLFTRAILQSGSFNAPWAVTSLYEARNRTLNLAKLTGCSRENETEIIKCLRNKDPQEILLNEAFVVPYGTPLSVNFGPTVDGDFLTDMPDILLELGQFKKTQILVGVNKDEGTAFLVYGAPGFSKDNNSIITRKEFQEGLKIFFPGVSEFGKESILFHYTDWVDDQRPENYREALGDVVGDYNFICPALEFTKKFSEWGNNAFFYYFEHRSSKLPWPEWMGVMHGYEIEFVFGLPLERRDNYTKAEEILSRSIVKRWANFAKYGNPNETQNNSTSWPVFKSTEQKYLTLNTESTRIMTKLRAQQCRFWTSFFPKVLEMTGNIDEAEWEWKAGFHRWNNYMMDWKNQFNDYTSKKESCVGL

As usually defined, the IC50 is the concentration that inhibits the measured activity by half. For `O=C(CCCC[C@H]1CCSS1)NCCCNc1c2c(nc3cc(Cl)ccc13)CCCC2`, the IC50 at Acetylcholinesterase [1] was determined as 0.471 nM; on Cholinesterase, 12.1 nM.

As to `O=C(CCCC[C@@H]1CCSS1)NCCCNc1c2c(nc3cc(Cl)ccc13)CCCC2`, the IC50 at Cholinesterase amounted to 12.6 nM.

As to `O=C(CCCCc1cccs1)NCCCNc1c2c(nc3cc(Cl)ccc13)CCCC2`, the Activity with SH-SY5Y [2] is reported as 81%; in the data set on SH-SY5Y [3], 80.2%; with SH-SY5Y [4] it was 80%; in the data set with SH-SY5Y [5] it was 79.8%.

`COc1cccc(C(C)N(C)CCCNC(=O)CCCCC2CCSS2)c1` (mixture of isomers): the Activity in the data set with SH-SY5Y [2] was 82.5%; in the data set with SH-SY5Y [6], “Non-toxic”; with SH-SY5Y [3] it was 68.8%; in the data set on SH-SY5Y [7], 46.4%; in the data set with SH-SY5Y [5], 80%.

On to `CC(c1cccc(OCCCNC(=O)CCCCC2CCSS2)c1)N(C)C` (mixture of isomers), for which the Activity is reported as 80.3% with SH-SY5Y [2]; “Non-toxic” in the data set with SH-SY5Y [6]; 48% in the data set with SH-SY5Y [3]; 34.4% in the data set on SH-SY5Y [7]; 76.8% in the data set on SH-SY5Y [5].

In the case of `COc1cc2nc(Cl)nc(NCCCNC(=O)CCCCC3CCSS3)c2cc1OC` (racemic), the Activity in the data set with SH-SY5Y [2] worked out at 82%; with SH-SY5Y [3], 63.4%; in the data set with SH-SY5Y [4], 30%; in the data set with SH-SY5Y [5] it was 73.5%. At Cholinesterase, the IC50 worked out at 205000 nM.

In general, inhibition refers to the percentage by which the read-out fell short of the control. Consider `CCN(CCCCCCNC(=O)CCCCC1CCSS1)Cc1ccccc1OC` (racemic), for which the Activity with SH-SY5Y [2] is reported as 80.8%; in the data set with SH-SY5Y [6] it was “Non-toxic”; with SH-SY5Y [3] it was 69.6%; in the data set with SH-SY5Y [7] it was 37.6%; in the data set on SH-SY5Y [5] it was 75.8%. In addition, the inhibition against Acetylcholinesterase [8] came to 16.8%.

With `O=C(CCCCC1CCSS1)NCCCNc1c2c(nc3cc(Cl)ccc13)CCCC2` (racemic) [LIPOCRINE], the Activity was determined as 83.2% with SH-SY5Y [2], 50% with SH-SY5Y [3], 31% in the data set on SH-SY5Y [7] and 65% in the data set on SH-SY5Y [5]. The compound also returned an inhibition on Acetylcholinesterase [8] of 61.8%.
